Source: ChEMBL document CHEMBL1138348, “A p-[18F]fluoroethoxyphenyl bicyclic nucleoside analogue as a potential positron emission tomography imaging agent for varicella-zoster virus thymidine kinase gene expression” (J Med Chem, 2007)

Columns and labels:
Heart [1] = assay: Biodistribution in NMRI mouse heart assessed as radioactivity after 2 mins; assay type: ADME, organism-based; details: in vivo
How it was run: (§1)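 Male NMRI mice (37–43 g) given 0.1 mL HPLC-purified tracer (diluted in water for injection, EtOH <5%; 37 MBq/mL for 11C tracer, 3.7 MBq/mL for 18F tracer) via tail vein under ketamine/xylazine ip anaesthesia. Decapitation at 2 or 60 min, n=3 per time point. Organs dissected, weighed, gamma counted. Results given as %ID (cpm organ/total cpm recovered) or SUV. Blood mass taken as 7% of body mass. Mean ± SD.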

Heart [2] = assay: Biodistribution in NMRI mouse heart assessed as radioactivity after 60 mins; assay type: ADME, organism-based; details: in vivo, 1 h; how it was run: as §1
Stomach [3] = assay: Biodistribution in NMRI mouse stomach assessed as radioactivity after 2 mins; assay type: ADME, organism-based; details: in vivo; how it was run: as §1
Stomach [4] = assay: Biodistribution in NMRI mouse stomach assessed as radioactivity after 60 mins; assay type: ADME, organism-based; details: in vivo, 1 h; how it was run: as §1
Intestine [5] = assay: Biodistribution in NMRI mouse intestine assessed as radioactivity after 2 mins; assay type: ADME, organism-based; details: in vivo; how it was run: as §1
Intestine [6] = assay: Biodistribution in NMRI mouse intestine assessed as radioactivity after 60 mins; assay type: ADME, organism-based; details: in vivo, 1 h; how it was run: as §1
Brain [7] = assay: Biodistribution in NMRI mouse brain assessed as radioactivity after 2 mins; assay type: ADME, organism-based; details: in vivo; how it was run: as §1
Brain [8] = assay: Biodistribution in NMRI mouse brain assessed as radioactivity after 60 mins; assay type: ADME, organism-based; details: in vivo, 1 h; how it was run: as §1
Blood [9] = assay: Biodistribution in NMRI mouse blood assessed as radioactivity after 2 mins; assay type: ADME, organism-based; details: in vivo; how it was run: as §1
Blood [10] = assay: Biodistribution in NMRI mouse blood assessed as radioactivity after 60 mins; assay type: ADME, organism-based; details: in vivo, 1 h; how it was run: as §1
[11] = Partition coefficient, log P in 1-octanol and phosphate buffer at pH 7.4; assay type: physicochemical; details: 1-octanol/phosphate buffer
How it was run: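 HPLC-isolated tracer (about 550 kBq 11C or 185 kBq 18F) partitioned between 1-octanol and 0.025 M phosphate buffer pH 7.4 (2 mL each). Vortexed 2 min at room temperature, centrifuged 1837 g for 5 min. Aliquots of both phases weighed and gamma counted. P calculated as the cpm/mL ratio after density correction; n=6.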

Mus musculus [12] = species: Mus musculus; assay: Biodistribution in NMRI mouse urine assessed as radioactivity after 2 mins; assay type: ADME, organism-based; details: in vivo; how it was run: as §1
Mus musculus [13] = species: Mus musculus; assay: Biodistribution in NMRI mouse urine assessed as radioactivity after 60 mins; assay type: ADME, organism-based; details: in vivo, 1 h; how it was run: as §1
Kidney [14] = assay: Biodistribution in NMRI mouse kidney assessed as radioactivity after 2 mins; assay type: ADME, organism-based; details: in vivo; how it was run: as §1
Kidney [15] = assay: Biodistribution in NMRI mouse kidney assessed as radioactivity after 60 mins; assay type: ADME, organism-based; details: in vivo, 1 h; how it was run: as §1
Liver [16] = assay: Biodistribution in NMRI mouse liver assessed as radioactivity after 2 mins; assay type: ADME, organism-based; details: in vivo; how it was run: as §1
Liver [17] = assay: Biodistribution in NMRI mouse liver assessed as radioactivity after 60 mins; assay type: ADME, organism-based; details: in vivo, 1 h; how it was run: as §1
Mus musculus [18] = species: Mus musculus; assay: Biodistribution in NMRI mouse spleen + pancreas assessed as radioactivity after 2 mins; assay type: ADME, organism-based; details: in vivo; how it was run: as §1
Mus musculus [19] = species: Mus musculus; assay: Biodistribution in NMRI mouse spleen + pancreas assessed as radioactivity after 60 mins; assay type: ADME, organism-based; details: in vivo, 1 h; how it was run: as §1
Lung [20] = assay: Biodistribution in NMRI mouse lungs assessed as radioactivity after 2 mins; assay type: ADME, organism-based; details: in vivo; how it was run: as §1
Lung [21] = assay: Biodistribution in NMRI mouse lungs assessed as radioactivity after 60 mins; assay type: ADME, organism-based; details: in vivo, 1 h; how it was run: as §1
Mus musculus [22] = species: Mus musculus; assay: Biodistribution in NMRI mouse carcass assessed as radioactivity after 2 mins; assay type: ADME, organism-based; details: in vivo; how it was run: as §1
Mus musculus [23] = species: Mus musculus; assay: Biodistribution in NMRI mouse carcass assessed as radioactivity after 60 mins; assay type: ADME, organism-based; details: in vivo, 1 h; how it was run: as §1
[24] = Drug uptake in LV-VZVTK-IP transduced 293T cells assessed as radioactivity at 1.1 MBq after 0.5 hrs; assay type: ADME, cell-based; details: human, hek-293t
How it was run: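 293T cells stably transduced with lentivirus carrying VZV-tk-IRES-pac (kept in 1 µg/mL puromycin), alongside untransduced control 293T cells. Plated in triplicate at 200 000 cells/well. After 24 h, fresh medium with HPLC-purified tracer added: 1.1 MBq (11C tracer, 0.5 h) or 185 kBq (18F tracer, 3 h), 37 °C. Cells washed with ice-cold PBS and lysed. Gamma counting. Uptake given as % of total radioactivity per mg protein (Bio-Rad assay).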

With `[11CH3]Oc1ccc(-c2cc3cn([C@H]4C[C@H](O)[C@@H](CO)O4)c(=O)nc3o2)cc1` the Drug uptake (Heart [1]) was 0.5 %ID, the Drug uptake (Heart [2]) was 0 %ID and the Drug uptake (Stomach [3]) was 1.2 %ID. It also gave a Drug uptake (Stomach [4]) of 1 %ID, a Drug uptake (Intestine [5]) of 16.8 %ID and a Drug uptake (Intestine [6]) of 46.7 %ID. It also gave a Drug uptake (Brain [7]) of 0 %ID, a Drug uptake (Brain [8]) of 0 %ID and a Drug uptake (Blood [9]) of 7.1 %ID. The Drug uptake (Blood [10]) was 0.6 %ID, the logD [11] was 1.3 and the Drug uptake (Mus musculus [12]) was 1.4 %ID. It also gave a Drug uptake (Mus musculus [13]) of 34.3 %ID, a Drug uptake (Kidney [14]) of 22.9 %ID and a Drug uptake (Kidney [15]) of 1.4 %ID. For the same compound, the Drug uptake (Liver [16]) was 20.3 %ID, the Drug uptake (Liver [17]) was 9.9 %ID and the Drug uptake (Mus musculus [18]) was 1.5 %ID. For the same compound, the Drug uptake (Mus musculus [19]) was 0.4 %ID, the Drug uptake (Lung [20]) was 1.2 %ID and the Drug uptake (Lung [21]) was 0.1 %ID. It also gave a Drug uptake (Mus musculus [22]) of 29.5 %ID, a Drug uptake (Mus musculus [23]) of 5.8 %ID and a Drug uptake [24] of 28.8 %ID.
